This note sets out measurements from ChEMBL document CHEMBL1138692 (Bioorg Med Chem Lett, 2004).

By Ki is commonly meant a dissociation constant, usually derived from enzyme kinetics or from competition with a known ligand. Read a low Ki as higher affinity. One may read the IC50 as the midpoint of a concentration-inhibition curve. Higher therefore signals a need for much substance. The bioavailability is dose-corrected exposure relative to a reference, in per cent. Higher therefore signals much systemic uptake. What is called half-life is the time needed for the level to fall by half in the phase considered. Low readings indicate rapid decline, high ones slow decline.

Series [1] has as its target Human immunodeficiency virus type 1 protease (Human immunodeficiency virus 1, UniProt Q72874). Description: Inhibition of HIV-1 Protease activity.
Series [2] relates to MT4. Kind of series: Antiviral activity against PI resistant virus EP13 in MT-4 cell line. The format is functional, cell-based. To be noted: Homo sapiens. The essentials: (§1)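 Antiviral IC50 measured in MT4 cells infected with the named HIV strain: wild-type HXB2, or the multi-PI-resistant EP13 or D545701.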
Series [3] deals with MT4. Kind of series: Antiviral activity against PI resistant virus D545701 in MT-4 cell line. The format is functional, cell-based. The following applies: Homo sapiens. The essentials:
as §1

Series [4] deals with MT4. Description: Antiviral activity against wild-type HIV virus (HXB2) in MT-4 cell line. The format is functional, cell-based. To be noted: Homo sapiens. The essentials: as §1
Series [5] relates to MT4. Description: Antiviral activity against PI resistant virus EP13 was determined in MT-4 cell line. The format is functional, cell-based. To be noted: Homo sapiens. The essentials: as §1
Series [6] concerns MT4. Description: Antiviral activity against wild-type HIV virus (HXB2) was determined in MT-4 cell line. The format is functional, cell-based. To be noted: Homo sapiens. The essentials: as §1
Series [7] has as its system MT4. Description: Antiviral activity against PI resistant virus D545701 was determined in MT-4 cell line. The format is functional, cell-based. To be noted: Homo sapiens. The essentials: as §1
A short description of series [8]: Oral bioavailability in rat. The format is ADME, organism-based. To be noted: in vivo.
The nature of series [9]: Half life period in rat. The format is ADME, organism-based. To be noted: in vivo.

The compound `COC(=O)NCCCC(C)(C)CN(C[C@@H](O)[C@H](Cc1ccccc1)NC(=O)O[C@H]1CO[C@H]2OCC[C@H]21)S(=O)(=O)c1ccc(N)cc1` came in with a Ki in [1] of 0.00026 nM. Further, the IC50 amounted to 46 nM with MT4 [2], 95 nM with MT4 [3] and 31 nM in the series with MT4 [4].
With `COC(=O)NCCCC(C)(C)CN(C[C@@H](O)[C@H](Cc1ccccc1)NC(=O)O[C@H]1CO[C@H]2OCC[C@H]21)S(=O)(=O)c1cccc(N)c1`, in series [1], the affinity, expressed as Ki, was 0.00021 nM. Moreover, the IC50 in the series with MT4 [5] was found to be 36 nM; in the series on MT4 [6], 18 nM; in the series with MT4 [7], 100 nM.
On the same counts, the results for `COC(=O)NCCCCCC(C)(C)CN(C[C@@H](O)[C@H](Cc1ccccc1)NC(=O)O[C@H]1CO[C@H]2OCC[C@H]21)S(=O)(=O)c1ccc2c(c1)OCO2` are 0.00012 nM, 46 nM, 5.5 nM and 65 nM.
As for `Cc1c(O)cccc1C(=O)N[C@@H](CSc1ccccc1)[C@H](O)CN1C[C@H]2CCCC[C@H]2C[C@H]1C(=O)NC(C)(C)C`, the IC50 in the series with MT4 [5] was 450 nM; in the series with MT4 [6] it was 320 nM; in the series on MT4 [7], more than 1000 nM.
`COC(=O)NCCCCC(C)(C)CN(C[C@@H](O)[C@H](Cc1ccccc1)NC(=O)O[C@H]1CO[C@H]2OCC[C@H]21)S(=O)(=O)c1ccc2c(c1)OCO2`: the IC50 in the series with MT4 [5] worked out at 15 nM; in the series with MT4 [6], 1.6 nM; in the series on MT4 [7], 9.2 nM. This compound yielded a bioavailability in series [8] of 20%. The compound further had a half-life in series [9] of 1.3 h.
In [1], `COC(=O)NCCC(C)(C)CN(C[C@@H](O)[C@H](Cc1ccccc1)NC(=O)O[C@H]1CO[C@H]2OCC[C@H]21)S(=O)(=O)c1ccc2c(c1)OCO2` displayed a Ki of 0.00016 nM. In addition, the concentration for half-maximal inhibition (IC50) worked out at 22 nM with MT4 [5], 1.4 nM in the series on MT4 [6] and 40 nM with MT4 [7].
On the same counts, the results for `CC(C)CN(C[C@@H](O)[C@H](Cc1ccccc1)NC(=O)O[C@H]1CCOC1)S(=O)(=O)c1ccc(N)cc1` are 0.057 nM, 440 nM, 130 nM and more than 1000 nM.
On to `CC(C)(CCCNS(C)(=O)=O)CN(C[C@@H](O)[C@H](Cc1ccccc1)NC(=O)O[C@H]1CO[C@H]2OCC[C@H]21)S(=O)(=O)c1ccc2c(c1)OCO2`, for which the IC50 stood at 47 nM with MT4 [5], 33 nM in the series on MT4 [6] and 150 nM in the series with MT4 [7].
Regarding `CNC(=O)NCCCC(C)(C)CN(C[C@@H](O)[C@H](Cc1ccccc1)NC(=O)O[C@H]1CO[C@H]2OCC[C@H]21)S(=O)(=O)c1ccc2c(c1)OCO2`, the results for the IC50 in the series on MT4 [5], in the series on MT4 [6] and with MT4 [7] were 110 nM, 38 nM and 200 nM, respectively.
On to `COC(=O)NCCCC(C)(C)CN(C[C@@H](O)[C@H](Cc1ccccc1)NC(=O)O[C@H]1CO[C@H]2OCC[C@H]21)S(=O)(=O)c1ccc2c(c1)OCO2`, for which the affinity in series [1] corresponds to a Ki of 0.00052 nM. Besides, the IC50 came to 38 nM in the series on MT4 [5], 4.7 nM in the series on MT4 [6] and 66 nM with MT4 [7].
Take `CC(C)(CCCN)CN(C[C@@H](O)[C@H](Cc1ccccc1)NC(=O)O[C@H]1CO[C@H]2OCC[C@H]21)S(=O)(=O)c1ccc2c(c1)OCO2`: the IC50 was 540 nM with MT4 [2], 730 nM with MT4 [3] and 370 nM in the series with MT4 [4].
Take `CC(C)(C)NC(=O)[C@@H]1CN(Cc2cccnc2)CCN1C[C@@H](O)C[C@@H](Cc1ccccc1)C(=O)N[C@H]1c2ccccc2C[C@H]1O`: the IC50 is 330 nM with MT4 [5], 50 nM in the series with MT4 [6] and 440 nM in the series on MT4 [7].
For the compound `CC(=O)NCCCC(C)(C)CN(C[C@@H](O)[C@H](Cc1ccccc1)NC(=O)O[C@H]1CO[C@H]2OCC[C@H]21)S(=O)(=O)c1ccc2c(c1)OCO2`, the IC50 with MT4 [5] is 30 nM; in the series with MT4 [6], 23 nM; in the series with MT4 [7] it was 120 nM.
